Measurements from PubChem BioAssay.
Inconclusive results are not listed.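 How the source made its calls, unless noted: active means inhibition over a set limit, the all-compound mean plus 3 SD, in both replicate runs; inconclusive means over that limit in just one replicate run; inactive means at or under that limit in both runs.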

Key:
[1] = OD615 S. cerevisiae growth inhibition, permissive medium, pilot counter-assay, permissive growth control for S. cerevisiae lifespan shortening project (AID 705;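 active means growth inhibition above 25% in both replicates, a cutoff set 3 SD above the mean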); details: OD615, 24 h, at 10 µM, stronger effect = higher value
How it was run: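 System: engineered DeaD yeast; Medium: permissive raffinose/galactose medium; Compound dosing: 10 µM single dose, 0.25% DMSO; Incubation: 4 h cell pre-growth, 24 h exposure at 30 °C; Technique: OD at 615 nm; Evaluation: growth inhibition from lowered OD615 after 24 h.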

[2] = Restrictive medium S. cerevisiae growth inhibition, OD615, pilot screen of yeast lifespan reduction project, restrictive growth control (AID 706;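 active means growth inhibition above a set limit, 3 SD over mean compound inhibition, in both replicates, cut at about 43% in these data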;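 further: modified DeaD lifespan yeast strain shifted to restrictive glucose medium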); details: OD615, 48 h, at 10 µM, stronger effect = higher value
How it was run: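 Material: modified S. cerevisiae; buffer or medium: CSMM-D glucose medium; doses: one concentration, 10 µM final, 0.25% DMSO; incubation: 48 h compound exposure at 30 °C; detection: optical density at 615 nm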

[3] = viability gain of MRP-1-high H69AR cells under doxorubicin, pilot screen, MRP-1 activator project, CellTiter-Glo, duplicate (AID 807;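 active means viability increase at or above a cutoff of the median across tested compounds plus 3 SD, cut at about 8.5% in these data, passing the limit was not always enough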;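 further: compound pretreatment 18-22 h then 72 h combined with doxorubicin; 0% = doxorubicin alone and 100% = vehicle without doxorubicin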); details: H69AR viability with doxorubicin, CellTiter-Glo luminescence; at 10 µM; stronger effect = higher value
[4] = growth suppression of beta-catenin knockout HCT116, pilot screen, human colon tumor cells (AID 823;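 active means cell viability at or below a set limit in both duplicate runs, the limit being the all-compound median minus 4 SD, cut at about 23% in these data, passing the limit was not always enough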;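 further: 0% = wells killed by 20 µM Hyamine and 100% = untreated DMSO cell wells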); details: CellTiter-Glo, 60 h, at 10 µM, stronger effect = lower value
[5] = growth suppression of PTEN-deleted HCT116, pilot screen, cell-based, HCT116 clonal line, CellTiter-Glo (AID 824;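 active means viability at or below 27.92% in each of two runs, the all-compound median minus 4 SD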;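 further: 0% = 20 µM Hyamine control and 100% = vehicle cell control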); details: 60 h, at 10 µM, stronger effect = lower value
[6] = inhibitors of the yeast RAM network, pilot screen, dse1pr::URA3 reporter, 5-FOA selection (AID 869);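 further: 0% = DMSO wells with no growth and 100% = 10 µM 1-NA-PP1 with full growth; RAM network block rescues cells from 5-FOA so hits raise OD615 growth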; details: S. cerevisiae dse1pr::URA3 5-FOA growth, OD615, 2 d; at 10 µM; stronger effect = higher value; strain carries analog-sensitive mutant Cbk1 kinase
[7] = RAM signaling pathway blockade in yeast – S. cerevisiae, Pdr1DBD-CYC8 efflux-inhibited sensitized strain, primary screen (AID 1298;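 active means RAM network inhibition above 8.4% in each of two replicates, 3 SD over the compound average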;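 further: 0% = DMSO untreated cells without growth and 100% = 10 µM 1-NA-PP1 full growth; higher means more yeast growth rescued from 5-FOA killing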); details: S. cerevisiae cbk1-as DSE1-URA3 strain, 5-FOA growth OD615, 2 d; at 50 µM; stronger effect = higher value

CC(=O)Nc1ccc(OC/C=C(\C)Cl)cc1
inactive: growth inhibition [1] -16.6% | growth inhibition [2] -7.54% | viability increase [3] -1.2% | viability [4] 101% | viability [5] 101% | inhibition [6] 0.895% | RAM network inhibition [7] 2.95%

CCOCCCNC(=O)C(NC(=O)c1cnccn1)c1ccc(OC)cc1 (configuration not stated)
inactive: growth inhibition [1] -8.29% | growth inhibition [2] -6.63% | viability increase [3] 1.76% | viability [4] 102% | viability [5] 95.7% | inhibition [6] 1.81% | RAM network inhibition [7] 2.15%

COc1ccc(-c2nc(C#N)c(NCCN(C)C)o2)cc1
inactive: growth inhibition [1] -5.38% | growth inhibition [2] -5.11% | viability increase [3] -0.95% | viability [4] 101% | viability [5] 97.5% | inhibition [6] 0.355% | RAM network inhibition [7] 3.09%

c1nnc2c3c4c(sc3ncn12)CCC4
inactive: growth inhibition [1] -1.74% | growth inhibition [2] 15.2% | viability increase [3] -3.97% | viability [4] 96.6% | viability [5] 107% | inhibition [6] 1.25% | RAM network inhibition [7] 6.33%

O=C(c1ccc(CS(=O)(=O)c2ccc(Br)cc2)o1)N1CCN(c2ccccn2)CC1
inactive: growth inhibition [1] -5.91% | growth inhibition [2] -14.9% | viability increase [3] -3.76% | viability [4] 98.8% | viability [5] 84.4% | inhibition [6] 1.34% | RAM network inhibition [7] 4.8%

CN(C)c1ccc(C2N(c3ccc(Cl)cc3)C(=O)C3CCCN32)cc1 (configuration not stated)
inactive: growth inhibition [1] -2.63% | growth inhibition [2] 6.78% | viability increase [3] -1.01% | viability [4] 98.1% | viability [5] 98.7% | inhibition [6] 2.37% | RAM network inhibition [7] 1.57%

Cn1c(C(C#N)C(=O)Cc2cccc3ccccc23)nc2ccccc21 (configuration not stated)
inactive: growth inhibition [1] -3.6% | growth inhibition [2] -5.02% | viability increase [3] -1.14% | viability [4] 81.5% | viability [5] 78.9% | inhibition [6] 2.59% | RAM network inhibition [7] 4.32%

CCCn1c(CCNC(=O)c2cccs2)nc2ccccc21
inactive: growth inhibition [1] -1.19% | growth inhibition [2] 4.79% | viability increase [3] -0.97% | viability [4] 94.9% | viability [5] 91.5% | inhibition [6] 1.37% | RAM network inhibition [7] 4.94%

O=C(CCNS(=O)(=O)c1cccc2nsnc12)NC1CCCc2ccccc21 (configuration not stated)
inactive: growth inhibition [1] -9.18% | growth inhibition [2] -13.1% | viability increase [3] -4.33% | viability [4] 88.2% | viability [5] 90.3% | inhibition [6] 1.23% | RAM network inhibition [7] 0.26%

O=C(NCCN1CCN(c2ccccc2F)CC1)C1CCCN(S(=O)(=O)c2cnc[nH]2)C1 (configuration not stated)
inactive: growth inhibition [1] 5.84% | growth inhibition [2] 3.21% | viability increase [3] -1.19% | viability [4] 104% | viability [5] 98% | inhibition [6] 2.38% | RAM network inhibition [7] 0.68%

CN(C)CCNC(=O)c1ccc(CS(=O)(=O)c2ccc(Br)cc2)o1
inactive: growth inhibition [1] 3.18% | growth inhibition [2] 4.8% | viability increase [3] -0.05% | viability [4] 103% | viability [5] 103% | inhibition [6] 0.565% | RAM network inhibition [7] 2.81%

CCOc1ccc(C2CC(=O)NC(SCC(=O)OC)=C2C#N)cc1 (configuration not stated)
inactive: growth inhibition [1] 3.64% | growth inhibition [2] 6.22% | viability increase [3] 2.65% | viability [4] 102% | viability [5] 105% | inhibition [6] 1.87% | RAM network inhibition [7] 1.2%

O=C(NCC1(c2ccccc2)CCOCC1)c1ccc(Br)o1
inactive: growth inhibition [1] -2.18% | growth inhibition [2] -3.91% | viability increase [3] 2.31% | viability [4] 93% | viability [5] 92.3% | inhibition [6] 0.365% | RAM network inhibition [7] 2.97%

Cc1cc(=O)[nH]c(SCc2cc(Cl)ccc2OC(F)F)n1
inactive: growth inhibition [1] -4.67% | growth inhibition [2] 15.1% | viability increase [3] -1.54% | viability [4] 98.2% | viability [5] 92.1% | inhibition [6] 1.62% | RAM network inhibition [7] 5.32%

CCCN1C(=O)c2cc(C(=O)NCCc3cccc(C)c3)ccc2C1O (configuration not stated)
inactive: growth inhibition [1] -2.76% | growth inhibition [2] 1.97% | viability increase [3] -3.1% | viability [4] 104% | viability [5] 104% | inhibition [6] 0.08% | RAM network inhibition [7] 1.65%

O=C(C1CC1)N1CCc2cc(Br)cc(S(=O)(=O)NCc3ccccn3)c21
inactive: growth inhibition [1] -8.05% | growth inhibition [2] -19% | viability increase [3] -1.89% | viability [4] 99.2% | viability [5] 96.9% | inhibition [6] 1.32% | RAM network inhibition [7] 5.17%

CCCCn1c(CCCNC(=O)CC)nc2ccccc21
inactive: growth inhibition [1] 0.535% | growth inhibition [2] -5.98% | viability increase [3] -4.51% | viability [4] 94.2% | viability [5] 85.8% | inhibition [6] 1.65% | RAM network inhibition [7] 4.06%

CCOC(=O)C1CCN(C(c2ccc(OC)c(OC)c2)c2sc3nc(C)nn3c2O)CC1 (configuration not stated)
inactive: growth inhibition [1] -3.62% | growth inhibition [2] 9.57% | viability increase [3] -2.25% | viability [4] 95.4% | viability [5] 96.1% | inhibition [6] -0.01% | RAM network inhibition [7] -0.97%

CC(C)N(Cc1nc(-c2ccc(Cl)cc2)no1)C(=O)CCC1CCCC1
inactive: growth inhibition [1] -13.1% | growth inhibition [2] -14.6% | viability increase [3] -0.03% | viability [4] 70.3% | viability [5] 74.4% | inhibition [6] 0.865% | RAM network inhibition [7] 8.34%

CCOC(=O)c1nn(-c2ccccc2)c(=O)c2c(N)scc12
inactive: growth inhibition [1] -4.99% | growth inhibition [2] -1.54% | viability increase [3] -3.93% | viability [4] 102% | viability [5] 107% | inhibition [6] 2.98% | RAM network inhibition [7] 4.03%

COc1ccc(C2(O)CCN(C(=O)Cc3cccnc3)CC2)cc1
inactive: growth inhibition [1] -20.4% | growth inhibition [2] -12% | viability increase [3] 1.04% | viability [4] 99.3% | viability [5] 94.7% | inhibition [6] 1.03% | RAM network inhibition [7] 1.03%

Cc1c(NC(=O)CCCCCN2C(=O)C3C4C=CC(C4)C3C2=O)c(=O)n(-c2ccccc2)n1C (configuration not stated)
inactive: growth inhibition [1] 5.03% | growth inhibition [2] 5.79% | viability increase [3] -0.51% | viability [4] 103% | viability [5] 100% | inhibition [6] 0.685% | RAM network inhibition [7] 2.6%

CC(=O)c1ccc(OCC(O)Cn2nnc3ccccc32)cc1 (configuration not stated)
inactive: growth inhibition [1] -15.7% | growth inhibition [2] -1.76% | viability increase [3] 0.2% | viability [4] 87.6% | viability [5] 97.9% | inhibition [6] 0.455% | RAM network inhibition [7] 7.79%

O=C(CC(c1ccccc1)c1ccccc1)NCCO
inactive: growth inhibition [1] -6.53% | growth inhibition [2] -4.9% | viability increase [3] 0.49% | viability [4] 100% | viability [5] 96.1% | inhibition [6] 2.24% | RAM network inhibition [7] 5.36%

c1ccc(N(c2ccccc2)c2nc(N3CCOCC3)nc(N3CCOCC3)n2)cc1
inactive: growth inhibition [1] 4.5% | growth inhibition [2] -1.27% | viability increase [3] -3.09% | viability [4] 92.2% | viability [5] 89.9% | inhibition [6] 4.5% | RAM network inhibition [7] 3.75%

c1ccc(-n2cnnc2SCc2cn3ccccc3n2)cc1
inactive: growth inhibition [1] 5.34% | growth inhibition [2] 20.6% | viability increase [3] -4.4% | viability [4] 101% | viability [5] 95.6% | inhibition [6] 1.19% | RAM network inhibition [7] 7.66%

CCOc1ccccc1N1C(=O)CC(Nc2ccc(N3CCOCC3)cc2)C1=O (configuration not stated)
inactive: growth inhibition [1] -0.205% | growth inhibition [2] 7.53% | viability increase [3] -2.65% | viability [4] 101% | viability [5] 101% | inhibition [6] 1.6% | RAM network inhibition [7] 5.11%

O=C(CC1SC(=Nc2ccccc2)N(CCCO)C1=O)Nc1ccc(Cl)cc1 (configuration not stated)
inactive: growth inhibition [1] -6.75% | growth inhibition [2] -7.97% | viability increase [3] -6.7% | viability [4] 48.1% | viability [5] 42.1% | inhibition [6] 0.52% | RAM network inhibition [7] 1.29%

COc1cc2c(cc1OC)C(C(=O)N1CCCC1)C(c1ccccc1F)N(C)C2=O (configuration not stated)
inactive: growth inhibition [1] -23.3% | growth inhibition [2] -16.3% | viability increase [3] -1.68% | viability [4] 91.3% | viability [5] 97% | inhibition [6] 0.27% | RAM network inhibition [7] 3.55%

CCOC(=O)c1nc2nc(C)cc(=O)n2[nH]1
inactive: growth inhibition [1] -14.5% | growth inhibition [2] -7.54% | viability increase [3] 0.46% | viability [4] 105% | viability [5] 97.7% | inhibition [6] 0.96% | RAM network inhibition [7] 4.54%

Cc1ccc(-c2nc(CS(=O)(=O)CC(=O)N3CCc4ccccc4C3)c(C)o2)cc1
inactive: growth inhibition [1] -3.42% | growth inhibition [2] -1.55% | viability increase [3] -2.25% | viability [4] 67.4% | viability [5] 68.9% | inhibition [6] 0.555% | RAM network inhibition [7] 7.91%

CC1Cc2ccccc2N1C(=O)C1CCCN(S(=O)(=O)c2cccc3cccnc23)C1 (configuration not stated)
inactive: growth inhibition [1] -6.46% | growth inhibition [2] -11% | viability increase [3] -5.48% | viability [4] 67.9% | viability [5] 62.2% | inhibition [6] 2.08% | RAM network inhibition [7] 7.93%

O=C(CSCC(=O)N1CCOCC1)Nc1ccccc1
inactive: growth inhibition [1] -11.4% | growth inhibition [2] -8.24% | viability increase [3] -0.42% | viability [4] 97.2% | viability [5] 97.8% | inhibition [6] 0.42% | RAM network inhibition [7] 2.75%

COC(=O)c1nc2cc(C)ccn2c1F
inactive: growth inhibition [1] 0.67% | growth inhibition [2] 0.595% | viability increase [3] -1.42% | viability [4] 105% | viability [5] 94.3% | inhibition [6] 2.7% | RAM network inhibition [7] 0.79%

c1csc(Cc2nc(-c3ccc(-n4cccc4)cc3)no2)c1
inactive: growth inhibition [1] -6.69% | growth inhibition [2] -14.7% | viability increase [3] -0.35% | viability [4] 106% | viability [5] 93.8% | inhibition [6] 3.12% | RAM network inhibition [7] 1.65%

CC1C(c2ccccc2)=[N+]([O-])C2(CCCC2)N1O (configuration not stated)
inactive: growth inhibition [1] -2.46% | growth inhibition [2] -6.78% | viability increase [3] -3.01% | viability [4] 97% | viability [5] 96.6% | inhibition [6] 1.53% | RAM network inhibition [7] 1.41%
